The source of these data is ChEMBL document CHEMBL3259767, “Design, synthesis and biological evaluation of Pontin ATPase inhibitors through a molecular docking approach” (Bioorg Med Chem Lett, 2014).

In assay [1] the test system is HL-60. As to the kind of experiment: Induction of necrosis in human HL60 cells assessed as decrease in total LDH at 1 uM after 48 hrs. The assay is classed as functional, cell-based. The gist of the method:
(§1)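 Necrosis marker: LDH released into the culture medium and total LDH were measured in HL60 cells after 24 or 48 h treatment at 5–50 µM, with doxorubicin 1 µM as control.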

Assay [2] concerns the target RuvB-like 1 (Homo sapiens) (UniProt Q9Y265). Description: Inhibition of human recombinant his-tagged pontin expressed in Escherichia coli BL21 assessed as reduction in inorganic phosphate release at 100 uM after 10 mins by malachite green-based colorimetric assay. A digest of the protocol: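 Pontin ATPase activity was measured as inorganic phosphate release by malachite green assay, with compounds tested at 100 µM.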

A further assay has as its system MCF7. As to the kind of experiment: Antiproliferative activity against human MCF7 cells at 10 uM after 72 hrs. The assay is classed as functional, cell-based. The gist of the method: (§2)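 Cells exposed to compound for 72 h. IC50 values come from KB and HL60 cells. Single-point screening was run at 10^-5 M.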
For the next assay, the system named is HCT-116. Description: Antiproliferative activity against human HCT116 cells at 10 uM after 72 hrs. Format: functional, cell-based. The gist of the method: as §2
Assay [3] concerns HL-60. Description: Antiproliferative activity against human HL60 cells at 10 uM after 72 hrs. Format: functional, cell-based. The gist of the method: as §2
Assay [4] relates to KB. Description: Antiproliferative activity against human KB cells at 10 uM after 72 hrs. Format: functional, cell-based. A digest of the protocol:
as §2

Assay [5] has as its system HL-60. As to the kind of experiment: Induction of apoptosis in human HL60 cells assessed as caspase 3 activity measured as cleavage of DEVD at 5 uM after 24 hrs by FACS analysis relative to control. The assay is classed as functional. A digest of the protocol:
(§3)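 Caspase 3 activity was read in HL60 cells after 24 or 48 h treatment at 5–50 µM, with doxorubicin 1 µM as positive control. Activity is expressed relative to untreated HL60, set at 100.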
For orientation: In flow cytometry, cells or beads pass a laser one at a time.

The subject of assay [6] is HL-60. Description: Antiproliferative activity against human HL60 cells after 72 hrs. Format: functional, cell-based. Particulars: HL-60, 72 h. The gist of the method:
as §2

The test system of assay [7] is KB. Description: Antiproliferative activity against human KB cells after 72 hrs. The assay is classed as functional, cell-based. The gist of the method:
as §2

Assay [8] is described as follows: Antiproliferative activity against human EPC cells after 72 hrs. Format: cell-based.
For assay [9], the system named is HL-60. Description: Induction of apoptosis in human HL60 cells after 24 to 48 hrs by FACS analysis. The assay is classed as functional, cell-based. A digest of the protocol:
(§4)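 HL60 cells were labelled with annexin and 7-AAD after 24 or 48 h exposure at 5, 20 or 50 µM, with doxorubicin 100 nM as reference. FACS sorted cells into intact, early apoptotic, late apoptotic and necrotic fractions, given as percentages.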

In assay [10] the test system is HL-60. Description: Induction of apoptosis in human HL60 cells at 20 uM after 24 hrs by FACS analysis. Format: functional, cell-based. A digest of the protocol:
as §4

The subject of assay [11] is HL-60. As to the kind of experiment: Induction of apoptosis in human HL60 cells at 20 uM after 48 hrs by FACS analysis. The assay is classed as functional, cell-based. The gist of the method:
as §4

Assay [12] relates to HL-60. Description: Induction of apoptosis in human HL60 cells at 50 uM after 24 hrs by FACS analysis relative to control. Format: functional. A digest of the protocol:
as §4

Assay [13] has as its system HL-60. Description: Induction of apoptosis in human HL60 cells assessed as caspase 3 activity measured as cleavage of DEVD at 10 uM after 24 hrs by FACS analysis relative to control. Format: functional. A digest of the protocol:
as §3

Assay [14] relates to HL-60. As to the kind of experiment: Induction of apoptosis in human HL60 cells assessed as caspase 3 activity measured as cleavage of DEVD at 20 uM after 24 hrs by FACS analysis relative to control. Format: functional. A digest of the protocol: as §3
The subject of assay [15] is HL-60. Description: Induction of apoptosis in human HL60 cells assessed as caspase 3 activity measured as cleavage of DEVD at 50 uM after 24 hrs by FACS analysis relative to control. The assay is classed as functional. The gist of the method:
as §3

Assay [16] deals with HL-60. As to the kind of experiment: Induction of apoptosis in human HL60 cells assessed as caspase 3 activity measured as cleavage of DEVD at 5 uM after 48 hrs by FACS analysis relative to control. Format: functional. A digest of the protocol:
as §3

Assay [17] relates to HL-60. Description: Induction of apoptosis in human HL60 cells assessed as caspase 3 activity measured as cleavage of DEVD at 10 uM after 48 hrs by FACS analysis relative to control. The assay is classed as functional. The gist of the method:
as §3

Assay [18] relates to HL-60. As to the kind of experiment: Induction of apoptosis in human HL60 cells assessed as caspase 3 activity measured as cleavage of DEVD at 20 uM after 48 hrs by FACS analysis relative to control. The assay is classed as functional. A digest of the protocol:
as §3

The subject of assay [19] is HL-60. As to the kind of experiment: Induction of apoptosis in human HL60 cells assessed as caspase 3 activity measured as cleavage of DEVD at 50 uM after 48 hrs by FACS analysis relative to control. Format: functional. The gist of the method:
as §3

Assay [20] deals with HL-60. As to the kind of experiment: Induction of apoptosis in human HL60 cells assessed as caspase 3 activity measured as cleavage of DEVD after 24 to 48 hrs by FACS analysis relative to control. Format: functional, cell-based. The gist of the method: as §3
The subject of assay [21] is HL-60. Description: Induction of necrosis in human HL60 cells assessed as LDH release at >20 uM after 24 hrs. The assay is classed as functional, cell-based. The gist of the method: as §1
On the technique in general: LDH leaks from cells whose membrane has failed.

Assay [22] deals with HL-60. As to the kind of experiment: Induction of necrosis in human HL60 cells assessed as decrease in total LDH after 48 hrs. Format: functional, cell-based. The gist of the method: as §1
Assay [23] has as its system HL-60. As to the kind of experiment: Cell cycle arrest in human HL60 cells assessed as accumulation at subG1 phase at 5 uM after 24 hrs by propidium iodide-based flow cytometry (reference value: 1.2 %). The assay is classed as functional. A digest of the protocol: (§5)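 HL60 cells were treated for 24 h at 5, 20 or 50 µM, with doxorubicin 50 nM as control. DNA was stained with propidium iodide and analysed by flow cytometry. Results are the percentage of cells in subG1, G0/G1, S and G2/M.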

For assay [24], the system named is HL-60. Description: Cell cycle arrest in human HL60 cells assessed as accumulation at subG1 phase at 20 uM after 24 hrs by propidium iodide-based flow cytometry (reference value: 1.2 %). Format: functional. The gist of the method: as §5
Assay [25] concerns HL-60. Description: Cell cycle arrest in human HL60 cells assessed as accumulation at subG1 phase at 50 uM after 24 hrs by propidium iodide-based flow cytometry (reference value: 1.2 %). Format: functional. A digest of the protocol: as §5
Assay [26] concerns HL-60. Description: Cell cycle arrest in human HL60 cells assessed as accumulation at G0/G1 phase at 5 uM after 24 hrs by propidium iodide-based flow cytometry (reference value: 47.6 %). The assay is classed as functional. A digest of the protocol: as §5
The test system of assay [27] is HL-60. Description: Cell cycle arrest in human HL60 cells assessed as accumulation at G0/G1 phase at 20 uM after 24 hrs by propidium iodide-based flow cytometry (reference value: 47.6 %). Format: functional. The gist of the method: as §5
The subject of assay [28] is HL-60. Description: Cell cycle arrest in human HL60 cells assessed as accumulation at G0/G1 phase at 50 uM after 24 hrs by propidium iodide-based flow cytometry (reference value: 47.6 %). Format: functional. The gist of the method:
as §5

Assay [29] relates to HL-60. As to the kind of experiment: Cell cycle arrest in human HL60 cells assessed as accumulation at S phase at 5 uM after 24 hrs by propidium iodide-based flow cytometry (reference value: 48.7 %). The assay is classed as functional. The gist of the method: as §5
Assay [30] deals with HL-60. As to the kind of experiment: Cell cycle arrest in human HL60 cells assessed as accumulation at S phase at 20 uM after 24 hrs by propidium iodide-based flow cytometry (reference value: 48.7 %). The assay is classed as functional. The gist of the method: as §5
Assay [31] has as its system HL-60. As to the kind of experiment: Cell cycle arrest in human HL60 cells assessed as accumulation at S phase at 50 uM after 24 hrs by propidium iodide-based flow cytometry (reference value: 48.7 %). The assay is classed as functional. A digest of the protocol: as §5
Assay [32] deals with HL-60. As to the kind of experiment: Cell cycle arrest in human HL60 cells assessed as accumulation at G2/M phase at 5 uM after 24 hrs by propidium iodide-based flow cytometry (reference value: 2.5 %). Format: functional. A digest of the protocol:
as §5

Assay [33] has as its system HL-60. Description: Cell cycle arrest in human HL60 cells assessed as accumulation at G2/M phase at 20 uM after 24 hrs by propidium iodide-based flow cytometry (reference value: 2.5 %). Format: functional. The gist of the method:
as §5

Assay [34] relates to HL-60. As to the kind of experiment: Cell cycle arrest in human HL60 cells assessed as accumulation at G2/M phase at 50 uM after 24 hrs by propidium iodide-based flow cytometry (reference value: 2.5 %). The assay is classed as functional. The gist of the method: as §5
Assay [35] concerns HL-60. As to the kind of experiment: Cell cycle arrest in human HL60 cells assessed as accumulation at subG1 phase after 24 hrs by propidium iodide-based flow cytometry. The assay is classed as functional. A digest of the protocol:
as §5

The source made the active and inactive calls. The rule behind the calls is not given here.

Chain of RuvB-like 1 (Homo sapiens) (Q9Y265 whole entry): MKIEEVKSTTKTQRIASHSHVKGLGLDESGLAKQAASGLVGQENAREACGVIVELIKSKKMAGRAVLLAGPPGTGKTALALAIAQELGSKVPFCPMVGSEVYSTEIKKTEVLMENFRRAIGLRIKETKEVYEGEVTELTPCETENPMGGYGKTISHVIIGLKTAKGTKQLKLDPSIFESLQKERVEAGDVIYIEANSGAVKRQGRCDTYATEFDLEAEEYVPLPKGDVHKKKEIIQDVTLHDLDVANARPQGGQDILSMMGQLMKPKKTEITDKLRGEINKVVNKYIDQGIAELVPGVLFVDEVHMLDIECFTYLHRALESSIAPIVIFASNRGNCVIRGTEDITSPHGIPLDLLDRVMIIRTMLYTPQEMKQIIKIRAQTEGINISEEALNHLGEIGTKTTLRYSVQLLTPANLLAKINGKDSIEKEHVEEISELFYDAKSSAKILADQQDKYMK

On to `COc1cccc2c1C(=O)c1c(O)c3c(c(O)c1C2=O)C[C@@](O)(C(=O)CO)C[C@@H]3O[C@H]1C[C@H](N)[C@H](O)[C@H](C)O1`, for which the result in the assay on HL-60 [1] was Active.
Take `O=C(O)[C@@H](Cc1c[nH]c2ccccc12)NCc1ccc(-c2c(O)c3ccccc3[nH]c2=O)cc1`: the inhibition entry in assay [2] is “inactive”. In addition, the result with MCF7, in the assay with HCT-116, with HL-60 [3] and in the assay on KB [4] was inactive.
As usually defined, the IC50 is the concentration needed to halve the response being measured. A higher IC50 goes with lower potency. Take `N[C@@H](Cc1c[nH]c2ccccc12)C(=O)Nc1ccc(-c2c(O)c(-c3ccccc3)c[nH]c2=O)cc1`: the Activity is 116% in the assay on HL-60 [5]; “Dose-dependent effect” in the assay on HL-60 [9]; 95% in the assay on HL-60 [12]; 111% in the assay with HL-60 [13]; 134% in the assay with HL-60 [14]; 306% with HL-60 [15]. In addition, the Activity in the assay on HL-60 [16] was 119%; in the assay with HL-60 [17], 131%; with HL-60 [18], 247%; with HL-60 [19], 169%; with HL-60 [20] it was “Dose-dependent effect”; in the assay with HL-60 [22] it was “Dose-dependent effect”. The Activity with HL-60 [23] is on record as 2.7%; in the assay on HL-60 [24] it was 10.9%; in the assay on HL-60 [25], 69.5%; in the assay on HL-60 [26], 48.3%; with HL-60 [27] it was 46.8%; in the assay with HL-60 [28] it was 14.7%. The Activity in the assay with HL-60 [29] came out at 44.7%; with HL-60 [30], 34.4%; in the assay on HL-60 [31] it was 14.6%; with HL-60 [32], 4.3%; with HL-60 [33], 8%; in the assay on HL-60 [34] it was 1.3%. For the same molecule, the Activity entry in the assay on HL-60 [35] is “Dose-dependent effect”. Besides, the inhibition entry in [2] was “Active”. Moreover, the result in the assay with MCF7, with HCT-116, in the assay on HL-60 [3], in the assay on KB [4], in the assay with HL-60 [10] and in the assay on HL-60 [11] was Active. Also, the outcome in the assay with HL-60 [21] was Active. Besides, the results for the IC50 (in the assay with HL-60 [6]; in the assay with KB [7]; in assay [8]) were 15 µM, 9 µM and 25 µM, respectively.
`O=C(O)[C@H](Cc1c[nH]c2ccccc12)NCc1ccc(-c2c(O)c3ccccc3[nH]c2=O)cc1`: in [2], the inhibition entry is “inactive”. Moreover, the result in the assay with MCF7, in the assay on HCT-116, with HL-60 [3] and in the assay with KB [4] was inactive.
On to `N[C@@H](Cc1c[nH]c2ccccc12)C(=O)Nc1ccc(-c2c(O)c3ccccc3[nH]c2=O)cc1`, for which the result in the assay with MCF7, in the assay with HCT-116, in the assay with HL-60 [3] and with KB [4] was inactive.
